# Screens as filed in PubChem BioAssay.
# TIM10 inh: TIM10 yeast growth inhibition. inhibition, % at 10 µM. 330,000 tested, 1.4% active. AID 463195. S. cerevisiae TIM10 strain growth, BacTiter-Glo luminescence, 24 h;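 active = inhibition of 40% or more at the single tested concentration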;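 also: wild-type TIM10 isogenic control strain grown at permissive 25 °C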
# CHOP UPR activ: apoptotic UPR (CHOP) activation; AID 449763; activation, % at 10 µM; CHO-CHOP luciferase reporter, luminescence; percent of tunicamycin response over DMSO baseline; 330,000 tested, 0.34% active;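 active = at 10 µM dose, activation of 40% or more, normalized to positive control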;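 also: 100% = tunicamycin at 10 µg/mL and 0% = DMSO alone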
#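 Assay system: CHO cells with stable CHOP pathway luciferase reporter; Buffer or medium: F12 plus 10% serum; Times: 16-18 h cell attachment, then 6 h compound exposure, 37 °C; Signal: luciferase luminescence; Read-out basis: percent activation relative to tunicamycin control; Control set: tunicamycin high control, DMSO low control.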
# tim10-1 inh: growth inhibitors of tim10-1 mutant yeast; AID 463190; S. cerevisiae tim10-1 ts strain growth, BacTiter-Glo, 24 h; 330,000 tested, 2.2% active; inhibition, % at 20 µM;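 active = inhibition of at least 40%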;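 also: mutant grown at 25 °C; 0% = DMSO wells with yeast and 100% = wells holding no yeast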
# tim23-1 inh: inhibits growth of tim23-1 mutant yeast | S. cerevisiae tim23-1 growth, BacTiter-Glo luminescence, 24 h | inhibition, % at 20 µM | 330,000 tested, 1.3% active | AID 463212;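 active = growth inhibition of the mutant yeast at or above 50%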;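 also: temperature-sensitive mutant grown at 25 °C; plate controls were DMSO-treated mutant yeast for no effect and medium wells lacking yeast for full effect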
# XBP1 UPR activ: adaptive UPR (XBP1) activation; CHO-XBP1 luciferase reporter, IRE1-XBP1 UPR activation, luminescence; percent of tunicamycin response, DMSO as zero; activation, % at 20 µM; 330,000 tested, 0.33% active; AID 463104;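 active = versus positive control, 20 µM dose yields 30% or more activation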;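 also: 100% = tunicamycin at 10 µg/mL and 0% = DMSO only wells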
#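 incubation = overnight seeding at 37 °C, 6 h compound treatment at 37 °C | assay system = CHO-XBP1 cells stably carrying IRE1-XBP1-driven luciferase reporter | input = 1000 cells per well | detection = luciferase luminescence | dosing = single point, 20 µM final compound, 1% DMSO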
# tim23-1 confirm: confirmation of tim23-1 mutant yeast growth inhibitors; shares compounds with tim23-1 inh; S. cerevisiae tim23-1 growth, BacTiter-Glo luminescence, 24 h; inhibition, % at 20 µM; 4,400 tested, 83% active; AID 463218;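 active = inhibition above about 39% in either of two replicate wells at 20 µM, limit read from the data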;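 also: temperature-sensitive tim23-1 mutant grown at 25 °C; 0% = DMSO wells with yeast and 100% = medium wells without yeast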
# An asterisk follows results filed as active; nt = no result shown. In the library only some 3.9% were active in any assay of this set; here they are far more common.
SMILES,TIM10 inh,CHOP UPR activ,tim10-1 inh,tim23-1 inh,XBP1 UPR activ,tim23-1 confirm
Cc1ccccc1CNS(=O)(=O)c1csc(C(N)=O)c1,-3,1,-16,-3,-10,nt
O=C(Nc1ccc(NC(=S)NC(=O)c2ccccc2F)cc1)c1cccs1,4,2,25,51*,-1,50*
Cc1cc(NC2CCCC2)n2ncc(-c3ccccc3)c2n1,22,-4,37,50*,-10,18
COc1ccc(CCNc2ccc(C(CC(N)=O)NC(=O)c3cc(OC)ccc3OC)cc2[N+](=O)[O-])cc1 (centres undefined),3,1,-3,3,-2,nt
COc1cc(NC(=O)c2cc([N+](=O)[O-])ccc2NC(=O)CN2CCN(c3ccccn3)CC2)cc(OC)c1,11,3,17,10,-3,nt
COc1ccc(-c2nnn(CCc3nn[nH]n3)n2)cc1,-7,0,-6,17,-2,nt
COc1cc(NC(=S)NC(=O)CCc2ccccc2)cc(OC)c1,39,-1,25,51*,-2,41*
CCOc1ccc(NC(=O)CN(C)C(=O)c2cccnc2Sc2ccc(C)c(C)c2)cc1OCC,5,-2,3,8,-8,nt
N/C(=N\OC(=O)c1ccc(Cl)cc1[N+](=O)[O-])c1cccnc1,21,6,29,30,5,nt
OC(COc1cccc2ccccc12)CN1CCN(c2cccc(Cl)c2)CC1 (centres undefined),-5,0,4,69*,-2,-37
O=C(CN1CCCC1)Nc1ccc(NC(=O)Nc2ccccc2Cl)cc1,-7,4,4,7,7,nt
Cc1cc(NC2CCCC2)n2nc(C)c(-c3ccccc3)c2n1,35,9,28,51*,-2,43*
COc1ccc(C(=O)c2no[n+]([O-])c2C(=O)c2ccc(OC)cc2)cc1,4,-4,7,32,-9,nt
COc1ccc(OCCOC(=O)c2cccs2)cc1,-10,3,9,-7,1,nt
COc1ccc(S(=O)(=O)N2CCOC23CCN(S(=O)(=O)c2ccc(Cl)cc2)CC3)cc1,33,1,36,52*,-5,42*
CN1CCN(Cc2c(C(=O)N/N=C/c3cccc(Br)c3)nnn2-c2nonc2N)CC1,4,2,-7,-11,6,nt
N#CC(C#N)=Cc1c[nH]c(=O)c(C#N)c1Nc1ccccc1,17,1,10,5,-3,nt
C/C(=N/NS(=O)(=O)c1ccc(CC(C)C)cc1)c1ccncc1,2,0,-15,0,-1,nt
Cc1ccc(C(=O)N2CCSC2=S)cc1,15,-1,30,56*,-3,51*
CCCN(CC(=O)Nc1ccccc1C)C(=O)C1CC(=O)N(c2cccc(C)c2C)C1 (centres undefined),-7,0,-5,-10,-4,nt
O=C(CCNC(=O)c1ccccc1Cl)Nc1ccc(Cl)c(C(F)(F)F)c1,30,1,29,11,-1,nt
Cc1[nH]n(-c2ccccc2)c(=O)c1/C=C1\C=NN=C1c1ccccc1,22,3,26,62*,4,55*
Fc1ccccc1-c1nc(NCc2ccccc2)c2ccccc2n1,6,-1,35,50*,-1,38
Cc1cc(C(=O)N/N=C\c2cc(C(C)(C)C)ccc2O)n[nH]1,21,-1,33,56*,-4,55*
C[C@@H]1CC=C[C@@H]2[C@H]1C(=O)N(Cc1ccccc1)[C@H]2c1ccccc1Br,15,3,22,52*,-2,34
SMILES,TIM10 inh,CHOP UPR activ,tim10-1 inh,tim23-1 inh,XBP1 UPR activ,tim23-1 confirm
COc1ccc(C(CNC(=O)c2c(C)nn(Cc3ccc(C)cc3)c2Cl)N2CCOCC2)cc1 (centres undefined),9,0,10,19,-1,nt
O=C1C=C(c2ccc3c(c2)OCCO3)C[C@@H](c2ccc(F)cc2)C1,17,2,22,51*,2,48*
N/C(=N\OC(=O)c1ccc(=O)n(Cc2ccccc2)c1)c1ccccn1,15,5,28,24,4,nt
CCc1nc(Nc2cccc(O)c2)c2oc3ccccc3c2n1,29,3,9,60*,10,46*
Cc1cc(N)n2nc(C)c(-c3ccc(Cl)cc3)c2n1,39,1,34,63*,5,72*
OCC(CO)(CO)N=Cc1c(O)ccc2ccccc12,-5,-1,14,20,-3,nt
CCc1cc2c(-c3ccccc3)cc(=O)oc2cc1OC(C)C(=O)NCC1CCC(C(=O)O)CC1 (centres undefined),1,-2,4,-6,-3,nt
O=C(Nc1nc2ccccc2[nH]1)c1ccc(OC(F)F)cc1,24,2,-16,63*,-6,59*
CSc1nnc(-c2ccc(F)cc2)o1,-14,2,-5,3,-1,nt
Cc1[nH]nc(N=CC2=C(O)CC(c3ccco3)CC2=O)c1-c1ccc(Cl)cc1 (centres undefined),21,23,25,27,7,nt
O=C(c1ccccc1)N1N=C(c2cccs2)CC1c1ccccc1O (centres undefined),14,5,12,57*,-2,43*
CCC(C)(C)C1CCc2[nH]nc(C(=O)NC(C)C)c2C1 (centres undefined),22,-1,36,53*,1,53*
CC(=O)NC1=NC(=O)/C(=C/c2cn(C(C)=O)nc2-c2ccccc2)S1,-21,-2,5,-1,1,nt
Cc1ccc(C(=O)NC(=S)NCc2ccccc2)cc1,-11,3,22,52*,0,42*
COc1cc(/C=C2/C(=N)N3C=CSC3=NC2=O)ccc1OCCCOc1ccccc1C,-5,2,-5,-15,18,nt
CN1C(=O)CSC1=Nc1cccc(Cl)c1,-17,0,2,9,1,nt
CCN(CC)c1ccc2c(C)c(Cl)c(=O)oc2c1,27,3,9,50*,1,53*
COc1ccc(-c2c(C#N)c(N)nc3c2CCc2ccccc2-3)cc1OC,29,1,40,51*,6,34
COc1ccc(C2=NNC(c3cccs3)=Nc3ccc(OC)cc32)cc1,37,1,25,60*,8,61*
COC(=O)CCN(Cc1cc(OC)ccc1OC)S(=O)(=O)c1ccccc1Br,13,6,28,54*,1,36
COc1ccc(OC)c(C(c2nnnn2C2CCCC2)N2CCN(c3ccccc3F)CC2)c1 (centres undefined),10,-1,21,14,-2,nt
N=c1c2c(-c3ccccc3)c(-c3ccccc3)n(Cc3ccco3)c2ncn1Cc1ccco1,26,15,32,66*,13,44*
CCN(CC)c1nc(-c2ccccc2)nc2ccccc12,32,0,27,51*,-3,43*
Cc1ccc(N(CCC#N)C(=O)COC(=O)C2CCN(S(=O)(=O)c3ccc(C)c(C)c3)CC2)cc1,1,0,18,12,-1,nt
Cc1cc2oc(=O)cc(-c3ccccc3)c2c(C)c1-c1ccc(O)cc1,2,5,21,61*,-2,48*
